# Source: ChEMBL document CHEMBL2331274, “SAR based design of nicotinamides as a novel class of androgen receptor antagonists for prostate cancer” (J Med Chem, 2013)
# Activity calls are given as the source filed them. No cut-off for these calls is given here.
# What was measured:
# [1] = biological target: T1, Androgen receptor (Mus musculus, UniProt P19091); experiment: Displacement of [3H] ]5alpha-DHT from mouse androgen receptor expressed in monkey COS7 cells after 2 hrs by scintillation counting analysis; assay type: cell-based, COS-7
# T1 sequence (P19091 whole entry): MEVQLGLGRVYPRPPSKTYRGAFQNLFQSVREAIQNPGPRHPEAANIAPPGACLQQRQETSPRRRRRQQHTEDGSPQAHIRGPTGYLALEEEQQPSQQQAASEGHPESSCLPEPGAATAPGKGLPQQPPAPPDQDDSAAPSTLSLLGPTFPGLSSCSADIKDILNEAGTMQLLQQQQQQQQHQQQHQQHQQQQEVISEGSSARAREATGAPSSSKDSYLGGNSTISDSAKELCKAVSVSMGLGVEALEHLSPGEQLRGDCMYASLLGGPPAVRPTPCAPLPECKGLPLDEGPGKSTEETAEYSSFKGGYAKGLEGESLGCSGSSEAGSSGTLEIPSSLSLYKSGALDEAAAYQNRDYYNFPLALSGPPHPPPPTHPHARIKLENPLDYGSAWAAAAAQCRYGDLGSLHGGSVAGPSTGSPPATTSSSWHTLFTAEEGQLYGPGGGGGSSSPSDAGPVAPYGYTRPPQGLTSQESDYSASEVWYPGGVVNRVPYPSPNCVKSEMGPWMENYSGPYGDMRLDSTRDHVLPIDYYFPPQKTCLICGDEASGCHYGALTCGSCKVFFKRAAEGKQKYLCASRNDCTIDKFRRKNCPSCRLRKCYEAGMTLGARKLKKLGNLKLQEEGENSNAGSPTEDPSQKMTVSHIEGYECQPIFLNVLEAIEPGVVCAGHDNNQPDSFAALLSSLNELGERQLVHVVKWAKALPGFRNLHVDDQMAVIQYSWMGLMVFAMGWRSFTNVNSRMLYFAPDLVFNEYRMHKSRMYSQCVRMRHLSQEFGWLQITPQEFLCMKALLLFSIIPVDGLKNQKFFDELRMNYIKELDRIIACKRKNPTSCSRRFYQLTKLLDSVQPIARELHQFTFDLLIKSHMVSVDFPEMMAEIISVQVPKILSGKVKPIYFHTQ
# [2] = biological target: T2, Androgen receptor (Homo sapiens) (UniProt P10275); experiment: Inhibition of androgen receptor-mediated SRC2 coactivator recruitment in human PPC1 cells at 10 uM after 1 hr by DAPI staining-based fluorescence microscopic analysis; assay type: cell-based; conditions: PPC-1
# T2 sequence (whole entry): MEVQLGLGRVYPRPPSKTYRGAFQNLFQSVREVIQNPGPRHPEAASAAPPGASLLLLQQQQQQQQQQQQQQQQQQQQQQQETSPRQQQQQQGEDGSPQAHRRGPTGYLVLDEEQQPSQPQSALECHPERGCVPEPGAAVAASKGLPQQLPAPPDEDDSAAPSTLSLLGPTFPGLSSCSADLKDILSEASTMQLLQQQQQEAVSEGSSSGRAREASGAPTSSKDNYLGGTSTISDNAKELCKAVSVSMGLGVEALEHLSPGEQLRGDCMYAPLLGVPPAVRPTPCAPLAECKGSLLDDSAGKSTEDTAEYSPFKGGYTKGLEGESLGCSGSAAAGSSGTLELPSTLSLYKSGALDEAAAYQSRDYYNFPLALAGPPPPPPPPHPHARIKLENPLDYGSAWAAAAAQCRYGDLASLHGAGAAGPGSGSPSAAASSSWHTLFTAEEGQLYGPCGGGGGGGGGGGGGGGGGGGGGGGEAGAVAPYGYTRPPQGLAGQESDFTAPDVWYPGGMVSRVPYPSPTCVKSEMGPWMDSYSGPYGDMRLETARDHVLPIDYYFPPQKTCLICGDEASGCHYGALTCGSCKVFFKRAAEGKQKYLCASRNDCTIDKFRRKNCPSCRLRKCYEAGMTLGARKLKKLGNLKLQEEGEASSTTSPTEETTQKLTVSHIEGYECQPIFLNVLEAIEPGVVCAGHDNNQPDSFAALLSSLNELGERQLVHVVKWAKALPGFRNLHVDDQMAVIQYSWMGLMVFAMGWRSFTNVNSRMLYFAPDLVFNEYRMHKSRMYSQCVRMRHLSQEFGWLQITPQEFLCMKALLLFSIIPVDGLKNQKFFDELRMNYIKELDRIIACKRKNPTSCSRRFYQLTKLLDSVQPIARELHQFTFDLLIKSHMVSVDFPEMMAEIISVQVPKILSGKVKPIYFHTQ
# [3] = biological target: T1, Androgen receptor; experiment: Antagonist activity at mouse androgen receptor assessed as inhibition of transactivation after 24 hrs by cell-based luciferase reporter gene assay
# [4] = biological target: T3, Androgen receptor (Mus musculus) (UniProt P19091); experiment: Agonist activity at mouse androgen receptor at 10 uM after 24 hrs by cell-based luciferase reporter gene assay relative to control
# T3 sequence (whole entry): T1 sequence (P19091 whole entry)
# Method in brief: (§1)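 Transcriptional activity is expressed as a percentage after 10 μM compound, given alone for agonist mode or with 10 nM DHT for antagonist mode. Data are from triplicate experiments.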
# [5] = biological target: T3, Androgen receptor (Mus musculus); experiment: Antagonist activity against mouse androgen receptor assessed as reduction of 10 nM DHT-induced transcriptional activity at 10 uM after 24 hrs by cell-based luciferase reporter gene assay relative to control; method in brief: as §1
# [6] = tested on: PPC-1; experiment: Cytotoxicity against human androgen-independent/AR-negative PPC1 cells after 3 days by MTS/PMS assay; assay type: functional, cell-based
# [7] = biological target: T2, Androgen receptor (Homo sapiens); experiment: Inhibition of androgen receptor-mediated SRC1 coactivator recruitment in human PPC1 cells at 10 uM after 1 hr by DAPI staining-based fluorescence microscopic analysis; assay type: cell-based; conditions: PPC-1
# [8] = tested on: LNCaP C4-2; experiment: (§2) Cytotoxicity against human androgen-independent/AR-positive C4-2 cells […] after 4 days by MTS/PMS assay; assay type: functional, cell-based
# [9] = tested on: LNCaP; experiment: Cytotoxicity against human androgen-dependent LNCAP cells at 10 uM after 7 days by MTS/PMS assay relative to control; assay type: functional
# [10] = biological target: T2, Androgen receptor (Homo sapiens); experiment: Inhibition of DHT-induced androgen receptor-mediated GFP-AR protein nuclear translocation in human PPC1 cells at 10 uM after 1 hr by DAPI staining-based fluorescence microscopic analysis; assay type: cell-based; conditions: PPC-1
# [11] = tested on: LNCaP; experiment: Cytotoxicity against human androgen-dependent LNCAP cells after 6 days by MTS/PMS assay; assay type: functional, cell-based; conditions: 144 h
# [12] = as §2; assay type: functional, cell-based; conditions: LNCaP C4-2, 96 h
# [13] = tested on: MEF; experiment: Cytotoxicity against mouse MEF cells at 10 uM after 4 days by MTS/PMS assay; assay type: cell-based; conditions: 96 h
Ki [1] [nM],inhibition [2],IC50 [3] [nM],Activity [4] [%],inhibition [5] [%],inhibition [7],inhibition [10],Structure (SMILES),Activity [6],growth inhibition (GI) [8],growth inhibition (GI) [9],IC50 [11] [nM],IC50 [12] [nM],Activity [13],"inhibition of growth at 10 µM ([9]; 168 h, read-out: GI) [%]"
1460,Active,4450,3,89.9,Active,,Cc1cccc(NC(=O)c2ccc(N3CCc4ccccc4C3)nc2)n1,inactive,Active,Active,,,,
> 50000,Active,460,3.9,95.1,Active,Active,CCOc1ccc2c(c1)CCN(c1ccc(C(=O)Nc3cccc(C)n3)cn1)C2,inactive,,,1470,11800,Non-toxic,80
